Read-outs that look alike come from different tables or passages of the source.
Key:
[1] = monkeys; dosing in MOONFISH suspended because of it; ref not given; cited from earlier work
[2] = Phase 1 MOONFISH trial, patients with Type 2 and 3 SMA; ref NCT03032172; cited from earlier work
[3] = target: human MDR1 (Homo sapiens, UniProt P08183); experiment: Bidirectional transport assay in L‐MDR1 cells; type: in vitro ADME; details: 1 μM
Procedure, shortened: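 Transport run in LLC-PK1 or MDCKII cells, parental or transfected (L-MDR1 human MDR1, L-Mdr1a rodent Mdr1a, M-BCRP human BCRP, M-Bcrp rodent Bcrp). Cells were grown on semipermeable inserts and assayed bidirectionally on day 3 or 4 after seeding. Donor medium held 1 μM test compound plus 10 μM Lucifer yellow to check monolayer integrity. Receiver medium lacked phenol red, with or without inhibitor: zosuquidar 1 μM for MDR1/Mdr1a, Ko143 1 μM for BCRP/Bcrp. Reference substrates served as activity controls.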

[4] = test system: SMN protein; experiment: SMN protein levels in tissues of C/C‐allele SMA mice; type: in vivo; details: 10 mg/kg/day PO, 10 days, Study 12
Procedure, shortened: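 Adult C/C-allele SMA mice (FVB.129(B6) background) started dosing at ~7 weeks. Dosing was once-daily oral, as a suspension in 0.5% HPMC/0.1% Tween 80. Mice were killed by CO2 1 h after the last dose; tissues were unperfused, homogenized and diluted in RIPA. SMN was measured by HTRF in duplicate (averaged) against a recombinant human SMN standard curve, and total protein by BCA. Result: SMN/total protein per treated mouse ÷ vehicle-group mean.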

[5] = Plasma, brain and CSF drug levels in rats; type: in vivo; details: Wistar, rat, brain / total plasma, po, 7.5 mg/kg/day
[6] = Predicted CSF‐to‐unbound plasma partition coefficient from L‐Mdr1a efflux ratio; design: species or system rat; details: based on the rodent ER and model from ref 25
Procedure, shortened: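 pKp,uu derived as 1/[(1−γ)+γ·ER], with γ fixed at 0.753 and ER being the efflux ratio measured in L-Mdr1a cells.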

[7] = test system: SMN protein; experiment: SMN protein levels in brain and muscle of SMNΔ7 mice; type: in vivo; details: 7 days of once daily dosing, Study 4
[8] = test system: SMNΔ7 mice; details: dosed once daily for 219 days, Study 5; cited from earlier work
[9] = Tissue distribution in cynomolgus monkeys; type: in vivo, cynomolgus monkeys (Macaca fascicularis); details: for concentration at 7 days / Kp at 7 days / concentration at 6 weeks after the last dose: cynomolgus monkey, oral, 3 mg/kg/day
[10] = test system: SMN protein; details: SUNFISH Part 1 early interim data, dose‐dependent; cited from earlier work
[11] = test system: severe SMA mice; details: cited from earlier work
[12] = monkeys, Study 10, after 22 weeks' treatment‐free recovery period
[13] = two cynomolgus monkeys, Study 9

Chain of human MDR1 (P08183 whole entry): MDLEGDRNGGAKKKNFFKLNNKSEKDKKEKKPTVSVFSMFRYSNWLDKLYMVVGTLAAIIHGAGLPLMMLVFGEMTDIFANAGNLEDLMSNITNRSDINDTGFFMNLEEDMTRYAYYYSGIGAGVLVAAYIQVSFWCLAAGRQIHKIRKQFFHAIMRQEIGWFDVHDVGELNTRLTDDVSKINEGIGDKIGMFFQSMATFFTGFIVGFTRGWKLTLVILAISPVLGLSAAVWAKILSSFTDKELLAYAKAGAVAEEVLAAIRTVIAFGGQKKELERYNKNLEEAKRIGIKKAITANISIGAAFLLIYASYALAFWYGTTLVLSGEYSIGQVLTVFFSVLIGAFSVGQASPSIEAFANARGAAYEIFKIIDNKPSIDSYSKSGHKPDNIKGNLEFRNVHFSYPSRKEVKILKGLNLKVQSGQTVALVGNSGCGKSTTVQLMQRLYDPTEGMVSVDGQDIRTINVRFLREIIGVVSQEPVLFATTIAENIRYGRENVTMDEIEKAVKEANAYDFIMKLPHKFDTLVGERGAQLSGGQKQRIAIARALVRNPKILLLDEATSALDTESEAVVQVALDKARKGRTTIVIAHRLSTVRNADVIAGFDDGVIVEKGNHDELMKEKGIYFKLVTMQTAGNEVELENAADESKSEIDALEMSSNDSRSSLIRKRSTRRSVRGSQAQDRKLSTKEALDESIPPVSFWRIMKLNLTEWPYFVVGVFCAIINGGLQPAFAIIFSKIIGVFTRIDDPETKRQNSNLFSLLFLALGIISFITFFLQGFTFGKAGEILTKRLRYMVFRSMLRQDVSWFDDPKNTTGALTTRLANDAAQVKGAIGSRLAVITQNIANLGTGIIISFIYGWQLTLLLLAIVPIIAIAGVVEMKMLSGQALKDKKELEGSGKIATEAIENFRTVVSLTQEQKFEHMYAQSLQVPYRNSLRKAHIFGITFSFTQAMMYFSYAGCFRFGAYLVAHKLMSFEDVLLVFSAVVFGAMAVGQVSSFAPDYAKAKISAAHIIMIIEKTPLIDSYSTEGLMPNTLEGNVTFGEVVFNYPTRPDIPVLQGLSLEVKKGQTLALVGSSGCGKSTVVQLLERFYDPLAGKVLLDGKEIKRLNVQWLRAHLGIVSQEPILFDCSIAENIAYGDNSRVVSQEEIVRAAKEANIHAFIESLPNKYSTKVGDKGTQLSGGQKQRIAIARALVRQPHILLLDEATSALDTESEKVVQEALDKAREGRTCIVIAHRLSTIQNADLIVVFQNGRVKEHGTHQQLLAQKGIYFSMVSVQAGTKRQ

**Q.** For CCc1nc(C)cn2nc(-c3cc(=O)n4cc(C5CCN(C)CC5)cc(C)c4n3)cc12 [RG7800, 2‐(4‐ethyl‐6‐methyl‐pyrazolo[1,5‐a]pyrazin‐2‐yl)‐9‐methyl‐7‐(1‐methyl‐4‐piperidyl)pyrido[1,2‐a]pyrimidin‐4‐one], which “findings in long‐term nonclinical safety studies” value [1] is on record?
**A.** Its value is “off‐target retinal findings”.

**Q.** And the serious adverse events [2]?
**A.** The serious adverse events was “no serious adverse events were reported”.

**Q.** What about the “substrate of human MDR1” value [3] of the same compound?
**A.** Its value is “not a substrate of human MDR1”.

**Q.** What about the “SMN protein increase from baseline in heart” value [4] of the same compound?
**A.** Its value is 31%.

**Q.** And the “SMN protein increase from baseline in muscle” value [4]?
**A.** Its value is 23%.

**Q.** And the “SMN protein increase in pancreas” value [4]?
**A.** Its value is “fourfold”.

**Q.** Which results are given for Cc1cn2nc(-c3cc(=O)n4cc(N5CCNC6(CC6)C5)ccc4n3)cc(C)c2n1 [risdiplam, 7‐(4,7‐diazaspiro[2.5]octan‐7‐yl)‐2‐(2,8‐dimethylimidazo[1,2‐b]pyridazin‐6‐yl)pyrido[1,2‐a]pyrimidin‐4‐one]?
**A.** Kp at 90 days [5]: 0.92; predicted CSF‐to‐unbound plasma partition coefficient (pKp,uu) [6]: 0.33; increase in SMN protein levels in brain ([7]; 0.1 mg/kg/day): 28%; increase in SMN protein levels in muscle ([7]; 0.1 mg/kg/day): 32%; increase in SMN protein levels in brain ([7]; 1 mg/kg/day): 206%; increase in SMN protein levels in muscle ([7]; 1 mg/kg/day): 210%; survival of SMNΔ7 mice [8]: prolonged survival; concentration at 7 days ([9]; CSF): 53.5 ng/mL; Kp at 7 days ([9]; bone marrow / plasma): ~5; concentration at 7 days ([9]; brain): 783 ng/g; concentration at 6 weeks after the last dose ([9]; duodenum): < 1 ng/g; Kp at 7 days ([9]; kidney / plasma): 10; concentration at 6 weeks after the last dose ([9]; kidney): ~4 ng/g; concentration at 6 weeks after the last dose ([9]; larynx): < 1 ng/g; concentration at 6 weeks after the last dose ([9]; liver): ~4 ng/g; concentration at 7 days ([9]; muscle): 668 ng/g; concentration at 7 days ([9]; plasma (unbound)): 119 ng/mL; concentration at 7 days ([9]; plasma): 794 ng/mL; Kp at 7 days ([9]; spleen / plasma): ~5; concentration at 6 weeks after the last dose ([9]; spleen): < 1 ng/g; drug level in CSF [9, 12]: below the limit of quantification (BLQ); drug level in brain [9, 12]: below the limit of quantification (BLQ); drug level in plasma [9, 12]: below the limit of quantification (BLQ); average cortex/brain stem concentrations ratio ([9]; monkeys, Study 10, n = 22): 1.10; difference of brain drug level from total plasma concentration [9, 13]: less than 30%; difference of heart drug level from total plasma concentration [9, 13]: less than 30%; difference of larynx drug level from total plasma concentration [9, 13]: less than 30%; difference of muscle drug level from total plasma concentration [9, 13]: less than 30%; average increase in functional SMN protein in the blood of patients with SMA [10]: up to 2.5 fold

**Q.** For nusinersen, which median lifespan ([11]; intracerebroventricular administration) is on record?
**A.** The median lifespan was 16 days.

**Q.** And the median lifespan ([11]; subcutaneous injections)?
**A.** Its median lifespan is 108 days.

From article PMC6262736 (Pharmacology Research & Perspectives, 2018)
